Values after ≈ are worked out from the molar mass of the structure shown.
Legend:
[1] = target: Phosphatidylinositol 4,5-bisphosphate 3-kinase catalytic subunit alpha isoform (Homo sapiens, UniProt P42336); assay: Inhibition of PI3Kalpha
[2] = Terminal elimination half life in SCID mouse at 10 mg/kg, po; type: ADME, organism-based; parameters: dose 10 mg/kg, route oral; conditions: in vivo, read-out: beta t1/2 (converted)
Mus musculus [3] = assay: Inhibition of Akt phosphorylation at S473 in PTEN deficient human PC3 cells xenografted SCID mouse tumor at 244 mg/kg, po administered as suspension after 6 hrs; type: functional; conditions: PC-3, 6 h
Mus musculus [4] = assay: Inhibition of Akt phosphorylation at S473 in PTEN deficient human PC3 cells xenografted SCID mouse tumor at 30 mg/kg, po administered as solution after 6 hrs; type: functional; conditions: PC-3, 6 h
Mus musculus [5] = assay: Inhibition of Akt phosphorylation at T308 in PTEN deficient human PC3 cells xenografted SCID mouse tumor at 244 mg/kg, po administered as suspension after 6 hrs; type: functional; conditions: PC-3, 6 h
Mus musculus [6] = assay: Inhibition of Akt phosphorylation at T308 in PTEN deficient human PC3 cells xenografted SCID mouse tumor at 30 mg/kg, po administered as solution after 1 hr; type: functional; conditions: PC-3, 1 h
Mus musculus [7] = assay: Inhibition of Akt phosphorylation at T308 in PTEN deficient human PC3 cells xenografted SCID mouse tumor at 30 mg/kg, po administered as solution after 6 hrs; type: functional; conditions: PC-3, 6 h
[8] = target: Phosphatidylinositol 4,5-bisphosphate 3-kinase catalytic subunit gamma isoform (Homo sapiens, UniProt P48736); assay: Inhibition of PI3Kgamma
Sequence of Phosphatidylinositol 4,5-bisphosphate 3-kinase catalytic subunit gamma isoform (P48736 whole entry, canonical isoform): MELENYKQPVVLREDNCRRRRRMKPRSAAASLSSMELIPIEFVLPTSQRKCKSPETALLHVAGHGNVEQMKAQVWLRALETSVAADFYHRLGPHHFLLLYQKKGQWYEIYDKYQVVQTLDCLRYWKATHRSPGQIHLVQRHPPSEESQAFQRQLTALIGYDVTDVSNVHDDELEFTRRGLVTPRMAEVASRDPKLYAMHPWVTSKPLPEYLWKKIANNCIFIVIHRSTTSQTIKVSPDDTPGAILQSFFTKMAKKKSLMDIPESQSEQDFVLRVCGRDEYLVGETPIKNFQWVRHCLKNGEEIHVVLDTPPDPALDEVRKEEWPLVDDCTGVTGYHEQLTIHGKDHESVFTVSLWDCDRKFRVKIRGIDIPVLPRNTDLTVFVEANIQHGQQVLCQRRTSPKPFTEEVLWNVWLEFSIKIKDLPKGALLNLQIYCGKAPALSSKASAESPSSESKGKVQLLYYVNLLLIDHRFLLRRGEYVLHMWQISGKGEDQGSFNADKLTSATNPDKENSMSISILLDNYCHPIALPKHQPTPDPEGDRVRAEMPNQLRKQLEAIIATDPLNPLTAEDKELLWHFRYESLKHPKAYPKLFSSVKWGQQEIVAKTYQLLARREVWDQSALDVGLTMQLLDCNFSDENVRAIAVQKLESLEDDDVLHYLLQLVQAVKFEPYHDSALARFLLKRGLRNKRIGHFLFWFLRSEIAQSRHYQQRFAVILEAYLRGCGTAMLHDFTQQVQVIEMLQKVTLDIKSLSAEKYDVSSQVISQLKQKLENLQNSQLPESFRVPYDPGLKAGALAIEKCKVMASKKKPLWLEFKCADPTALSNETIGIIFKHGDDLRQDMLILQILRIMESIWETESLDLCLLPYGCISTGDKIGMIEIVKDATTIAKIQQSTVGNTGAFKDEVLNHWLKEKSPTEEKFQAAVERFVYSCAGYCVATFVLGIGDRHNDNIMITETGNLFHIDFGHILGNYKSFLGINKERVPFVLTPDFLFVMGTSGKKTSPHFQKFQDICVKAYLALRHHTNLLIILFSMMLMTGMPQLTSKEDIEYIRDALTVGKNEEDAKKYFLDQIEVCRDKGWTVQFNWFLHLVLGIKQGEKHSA

[9] = Drug uptake in PTEN deficient human PC3 cells xenografted SCID mouse tumor at 244 mg/kg, po administered as suspension after 1 hr; type: ADME, organism-based, Neoplasm, PC-3; parameters: dose 244 mg/kg, route oral; conditions: tumor (PC3 xenograft), read-out: Drug uptake
Summary of the method: (§1)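 SCID mice bearing PTEN-deficient PC3 prostate tumor xenografts given a single oral dose, either 30 mg/kg in solution or 244 mg/kg in suspension; drug levels in plasma and tumor measured at 1 and 6 h after dosing.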

[10] = Drug metabolism in human liver microsomes after 20 mins; type: ADME, Microsome; conditions: read-out: Drug metabolism
Summary of the method: (§2)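 Liver microsomes (human or mouse) incubated with compound for 20 min; %lability reported as % of compound metabolized.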

[11] = Plasma concentration in SCID mouse xenografted with PTEN deficient human PC3 cells at 30 mg/kg, po administered as solution after 6 hrs; type: ADME, organism-based, PC-3; parameters: dose 30 mg/kg, route oral; summary of the method: as §1
Cytochrome P450 3A4 = Cytochrome P450 3A4 (Homo sapiens, UniProt P08684); assay: Inhibition of human recombinant CYP3A4; type: ADME
Sequence of Cytochrome P450 3A4 (P08684 whole entry): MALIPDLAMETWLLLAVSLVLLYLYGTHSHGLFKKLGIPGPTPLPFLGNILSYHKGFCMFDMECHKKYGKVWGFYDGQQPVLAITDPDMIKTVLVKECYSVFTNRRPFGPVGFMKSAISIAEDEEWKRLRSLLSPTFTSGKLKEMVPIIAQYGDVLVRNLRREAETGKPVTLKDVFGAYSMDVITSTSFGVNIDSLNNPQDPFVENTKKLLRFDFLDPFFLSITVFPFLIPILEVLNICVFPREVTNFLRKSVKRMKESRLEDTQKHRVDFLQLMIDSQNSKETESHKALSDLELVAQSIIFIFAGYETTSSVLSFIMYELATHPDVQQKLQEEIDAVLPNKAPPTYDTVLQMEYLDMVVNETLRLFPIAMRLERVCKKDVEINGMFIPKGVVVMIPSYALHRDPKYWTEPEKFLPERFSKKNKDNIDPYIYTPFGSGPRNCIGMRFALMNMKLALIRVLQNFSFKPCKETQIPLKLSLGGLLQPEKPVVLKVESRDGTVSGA

[12] = Plasma concentration in SCID mouse xenografted with PTEN deficient human PC3 cells at 244 mg/kg, po administered as suspension after 1 hr; type: ADME, organism-based, PC-3; parameters: dose 244 mg/kg, route oral; summary of the method: as §1
Mus musculus [13] = assay: Inhibition of Akt phosphorylation at S473 in PTEN deficient human PC3 cells xenografted SCID mouse tumor at 30 mg/kg, po administered as solution after 1 hr; type: functional; conditions: PC-3, 1 h
[14] = Inhibition of Akt phosphorylation at S473 in PTEN deficient human PC3 cells; type: cell-based; conditions: PC-3
[15] = Drug uptake in PTEN deficient human PC3 cells xenografted SCID mouse tumor at 244 mg/kg, po administered as suspension after 6 hrs; type: ADME, organism-based, Neoplasm, PC-3; parameters: dose 244 mg/kg, route oral; conditions: tumor (PC3 xenograft), read-out: Drug uptake; summary of the method: as §1
[16] = Plasma concentration in SCID mouse xenografted with PTEN deficient human PC3 cells at 244 mg/kg, po administered as suspension after 6 hrs; type: ADME, organism-based, PC-3; parameters: dose 244 mg/kg, route oral; summary of the method: as §1
[17] = Efflux ratio of permeability […] in human Caco2/TC7 cells; type: ADME, cell-based
Summary of the method: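 Caco-2 TC7 clone cells grown as a monolayer; compound transport measured in both directions, apical to basolateral (A–B) and basolateral to apical (B–A); apparent permeability (Papp) read out, and efflux ratio derived from the two directional measurements.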

[18] = Plasma concentration in SCID mouse xenografted with PTEN deficient human PC3 cells at 30 mg/kg, po administered as solution after 1 hr; type: ADME, organism-based, PC-3; parameters: dose 30 mg/kg, route oral; summary of the method: as §1
Mus musculus [19] = assay: Inhibition of Akt phosphorylation at T308 in PTEN deficient human PC3 cells xenografted SCID mouse tumor at 244 mg/kg, po administered as suspension after 1 hr; type: functional; conditions: PC-3, 1 h
[20] = Volume of distribution at steady state in SCID mouse at 3 mg/kg, iv; type: ADME, organism-based; parameters: dose 3 mg/kg, route intravenous; conditions: in vivo, read-out: Vdss
[21] = Apparent permeability across human Caco2/TC7 cells; type: ADME, cell-based; conditions: Caco-2
Summary of the method: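 Caco-2 TC7 clone monolayers; transport measured in both apical-to-basolateral and basolateral-to-apical directions, giving Papp (nm/s) and an efflux ratio.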

[22] = target: Phosphatidylinositol 4,5-bisphosphate 3-kinase catalytic subunit beta isoform (Homo sapiens, UniProt P42338); assay: Inhibition of PI3Kbeta
Sequence of Phosphatidylinositol 4,5-bisphosphate 3-kinase catalytic subunit beta isoform (P42338 whole entry, canonical isoform): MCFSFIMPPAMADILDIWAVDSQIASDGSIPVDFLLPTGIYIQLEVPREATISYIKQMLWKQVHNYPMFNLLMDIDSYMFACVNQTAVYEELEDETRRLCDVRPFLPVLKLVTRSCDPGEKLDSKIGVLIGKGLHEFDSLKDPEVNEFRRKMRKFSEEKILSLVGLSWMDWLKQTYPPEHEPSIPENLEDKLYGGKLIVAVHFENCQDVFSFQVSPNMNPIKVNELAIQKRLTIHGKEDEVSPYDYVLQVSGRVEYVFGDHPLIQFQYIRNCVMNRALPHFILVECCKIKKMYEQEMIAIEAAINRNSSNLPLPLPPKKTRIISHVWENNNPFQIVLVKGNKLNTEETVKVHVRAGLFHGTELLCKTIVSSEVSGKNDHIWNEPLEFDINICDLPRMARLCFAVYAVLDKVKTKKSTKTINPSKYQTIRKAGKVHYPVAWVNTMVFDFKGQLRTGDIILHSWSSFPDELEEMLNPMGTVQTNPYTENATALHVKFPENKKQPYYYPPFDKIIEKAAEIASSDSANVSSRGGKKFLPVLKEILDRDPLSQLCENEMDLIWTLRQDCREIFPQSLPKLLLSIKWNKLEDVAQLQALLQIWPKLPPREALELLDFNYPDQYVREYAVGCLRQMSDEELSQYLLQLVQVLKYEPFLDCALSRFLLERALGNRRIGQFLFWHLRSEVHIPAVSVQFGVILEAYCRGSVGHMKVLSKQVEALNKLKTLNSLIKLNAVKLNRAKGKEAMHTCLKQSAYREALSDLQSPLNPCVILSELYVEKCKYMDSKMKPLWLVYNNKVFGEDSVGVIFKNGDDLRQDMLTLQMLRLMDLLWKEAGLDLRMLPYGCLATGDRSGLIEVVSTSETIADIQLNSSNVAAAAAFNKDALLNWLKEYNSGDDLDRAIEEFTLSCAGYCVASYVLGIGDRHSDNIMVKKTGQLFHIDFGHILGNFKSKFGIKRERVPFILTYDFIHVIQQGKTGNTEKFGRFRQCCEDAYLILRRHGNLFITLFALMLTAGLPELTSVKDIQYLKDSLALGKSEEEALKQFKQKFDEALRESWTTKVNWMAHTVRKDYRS

Mus musculus [23] = assay: Hepatic clearance in SCID mouse at 3 mg/kg, iv; type: ADME, organism-based, Liver; parameters: dose 3 mg/kg, route intravenous; conditions: in vivo
[24] = Drug uptake in PTEN deficient human PC3 cells xenografted SCID mouse tumor at 30 mg/kg, po administered as solution after 6 hrs; type: ADME, organism-based, Neoplasm, PC-3; parameters: dose 30 mg/kg, route oral; conditions: tumor (PC3 xenograft), read-out: Drug uptake; summary of the method: as §1
[25] = Equilibrium solubility of the compound in phosphate buffer at pH 7.4 after 16 hrs by HPLC analysis; type: physicochemical
[26] = Drug metabolism in mouse liver microsomes after 20 mins; type: ADME, Microsome; conditions: read-out: Drug metabolism; summary of the method: as §2
[27] = Drug uptake in PTEN deficient human PC3 cells xenografted SCID mouse tumor at 30 mg/kg, po administered as solution after 1 hr; type: ADME, organism-based, Neoplasm, PC-3; parameters: dose 30 mg/kg, route oral; conditions: tumor (PC3 xenograft), read-out: Drug uptake; summary of the method: as §1
[28] = Oral bioavailability in SCID mouse at 10 mg/kg; type: ADME, organism-based; conditions: in vivo
[29] = target: T1, Phosphatidylinositol 4,5-bisphosphate 3-kinase catalytic subunit delta isoform (Homo sapiens, UniProt O00329); assay: Inhibition of PI3Kdelta
T1 sequence (O00329 whole entry): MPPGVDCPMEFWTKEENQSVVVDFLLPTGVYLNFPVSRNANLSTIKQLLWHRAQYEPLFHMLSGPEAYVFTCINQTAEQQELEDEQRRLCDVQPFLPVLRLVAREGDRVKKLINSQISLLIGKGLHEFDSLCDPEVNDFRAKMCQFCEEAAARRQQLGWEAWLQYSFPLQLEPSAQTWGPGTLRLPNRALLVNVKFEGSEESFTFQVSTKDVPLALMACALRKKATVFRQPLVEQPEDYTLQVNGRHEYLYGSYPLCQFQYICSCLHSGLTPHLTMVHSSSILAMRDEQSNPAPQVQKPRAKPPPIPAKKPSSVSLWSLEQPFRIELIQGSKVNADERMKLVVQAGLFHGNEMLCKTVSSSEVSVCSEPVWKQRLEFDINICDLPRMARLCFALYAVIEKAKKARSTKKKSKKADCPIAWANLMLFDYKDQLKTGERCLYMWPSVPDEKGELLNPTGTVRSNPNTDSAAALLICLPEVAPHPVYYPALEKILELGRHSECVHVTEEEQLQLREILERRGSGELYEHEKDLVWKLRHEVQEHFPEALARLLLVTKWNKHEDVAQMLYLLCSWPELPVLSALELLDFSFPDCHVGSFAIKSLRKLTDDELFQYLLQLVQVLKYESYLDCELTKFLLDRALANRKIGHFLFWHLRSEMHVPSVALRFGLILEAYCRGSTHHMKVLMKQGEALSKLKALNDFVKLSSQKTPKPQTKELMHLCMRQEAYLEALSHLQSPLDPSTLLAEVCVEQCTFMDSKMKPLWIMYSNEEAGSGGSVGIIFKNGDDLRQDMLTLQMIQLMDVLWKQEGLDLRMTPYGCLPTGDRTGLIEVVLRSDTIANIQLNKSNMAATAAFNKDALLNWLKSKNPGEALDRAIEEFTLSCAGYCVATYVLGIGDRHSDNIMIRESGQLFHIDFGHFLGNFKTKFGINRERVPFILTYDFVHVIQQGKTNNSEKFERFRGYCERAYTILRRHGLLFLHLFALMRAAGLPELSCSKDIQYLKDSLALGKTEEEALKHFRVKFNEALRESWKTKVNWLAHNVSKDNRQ

Mus musculus [30] = assay: Inhibition of Akt phosphorylation at S473 in PTEN deficient human PC3 cells xenografted SCID mouse tumor at 244 mg/kg, po administered as suspension after 1 hr; type: functional; conditions: PC-3, 1 h

Sequence of Phosphatidylinositol 4,5-bisphosphate 3-kinase catalytic subunit alpha isoform (P42336 whole entry, canonical isoform): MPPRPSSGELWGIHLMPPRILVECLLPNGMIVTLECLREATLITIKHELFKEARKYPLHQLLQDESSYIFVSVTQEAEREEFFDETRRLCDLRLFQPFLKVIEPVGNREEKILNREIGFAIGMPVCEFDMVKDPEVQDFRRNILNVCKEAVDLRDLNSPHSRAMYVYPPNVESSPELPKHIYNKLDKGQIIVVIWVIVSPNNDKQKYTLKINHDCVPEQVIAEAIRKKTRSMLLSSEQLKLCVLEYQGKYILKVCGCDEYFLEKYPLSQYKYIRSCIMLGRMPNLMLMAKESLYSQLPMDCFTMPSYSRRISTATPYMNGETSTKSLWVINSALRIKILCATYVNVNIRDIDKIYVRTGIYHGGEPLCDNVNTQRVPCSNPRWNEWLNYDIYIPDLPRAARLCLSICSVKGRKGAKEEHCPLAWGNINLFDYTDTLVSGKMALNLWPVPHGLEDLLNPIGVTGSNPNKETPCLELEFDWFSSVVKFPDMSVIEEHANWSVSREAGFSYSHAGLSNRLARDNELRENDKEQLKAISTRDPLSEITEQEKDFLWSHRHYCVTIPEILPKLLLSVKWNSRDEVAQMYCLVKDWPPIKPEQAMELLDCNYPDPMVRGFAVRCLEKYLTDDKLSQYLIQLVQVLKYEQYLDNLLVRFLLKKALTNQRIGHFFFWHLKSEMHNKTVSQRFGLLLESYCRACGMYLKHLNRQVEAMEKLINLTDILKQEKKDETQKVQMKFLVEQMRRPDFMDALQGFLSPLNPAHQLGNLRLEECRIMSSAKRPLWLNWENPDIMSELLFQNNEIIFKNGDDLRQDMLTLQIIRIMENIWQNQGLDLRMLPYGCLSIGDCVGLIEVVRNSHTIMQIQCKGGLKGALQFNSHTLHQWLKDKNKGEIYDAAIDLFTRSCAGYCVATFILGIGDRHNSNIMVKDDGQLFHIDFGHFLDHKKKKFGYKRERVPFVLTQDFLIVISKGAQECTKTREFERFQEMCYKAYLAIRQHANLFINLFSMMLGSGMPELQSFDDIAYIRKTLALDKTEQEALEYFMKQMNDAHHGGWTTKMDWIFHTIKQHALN

Compound: Cn1c(CC(=O)Nc2ccc(F)c(Cl)c2)nc(N2CCOCC2)cc1=O
- IC50 [1]: > 10000 nM
- half-life [2]: 1.4 h
- inhibition in vivo at 244 mg/kg (Mus musculus [3]): 0%
- inhibition in vivo at 30 mg/kg (Mus musculus [4]): 0%
- inhibition in vivo at 244 mg/kg (Mus musculus [5]): 0%
- inhibition in vivo at 30 mg/kg (Mus musculus [6]): 86%
- inhibition in vivo at 30 mg/kg (Mus musculus [7]): 23%
- IC50 [8]: 8280 nM
- concentration at 1 h [9]: 6 µM
- metabolised at 20 min [10]: 44%
- concentration at 6 h [11]: 0.4 µM
- IC50 (Cytochrome P450 3A4): > 40000 nM
- concentration at 1 h [12]: 4.5 µM
- inhibition in vivo at 30 mg/kg (Mus musculus [13]): 91%
- IC50 [14]: 79 nM
- concentration at 6 h [15]: 1.7 µM
- concentration at 6 h [16]: 1.6 µM
- Ratio [17]: 4
- concentration at 1 h [18]: 10 µM
- inhibition in vivo at 244 mg/kg (Mus musculus [19]): 63%
- Vd [20]: 1.3 L/kg
- Papp [21]: 6.6 ×10⁻⁶ cm/s
- IC50 [22]: 42 nM
- CLH (Mus musculus [23]): 26.7 mL/min/kg
- concentration at 6 h [24]: 1 µM
- solubility thermodynamic at 16 h [25]: 5 µM (≈ 1.9 µg/mL)
- metabolised at 20 min [26]: 12%
- concentration at 1 h [27]: 11 µM
- bioavailability [28]: 52%
- IC50 [29]: 2210 nM
- inhibition in vivo at 244 mg/kg (Mus musculus [30]): 73%

Source: ChEMBL document CHEMBL2150988, “Preparation and optimization of new 4-(morpholin-4-yl)-(6-oxo-1,6-dihydropyrimidin-2-yl)amide derivatives as PI3Kβ inhibitors” (Bioorg Med Chem Lett, 2012)
